# Screening results from PubChem.
# UPR XBP1 act = adaptive UPR (XBP1) activation. CHO-XBP1 luciferase reporter, IRE1-XBP1 UPR activation, luminescence; percent of tunicamycin response, DMSO as zero. activation, % at 20 µM. actives 0.33% (n = 330,000). AID 463104;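 active = versus positive control, 20 µM dose yields 30% or more activation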
#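 Material: CHO cell line with stable XBP1 luciferase reporter; buffer or medium: F12 medium containing 10% fetal bovine serum; compound: single point, 20 µM final compound, 1% DMSO; incubation: 6 h treatment, 37 °C; measured by: glow luminescence from Steady-Glo reagent; evaluation: activation, % of tunicamycin; control set: tunicamycin high, DMSO low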
# CHOP inh = inhibitors of CHOP induction in ER stress response. CHO-K1 CHOP-promoter luciferase, tunicamycin-induced, 15-18 h. inhibition, % at 10 µM. actives 3.8% (n = 220,000). AID 2732;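 active = compounds that reduced the stress-induced luciferase reporter signal by more than about 70% of percent inhibition, limit read from the data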
# p97 inhibitor = human p97 ATPase inhibition; recombinant p97 ATPase, Kinase-Glo ATP luminescence, 3 h; inhibition, % at 8 µM; actives 0.42% (n = 220,000); in the data active = inhibition above about 15%
# Target sequence (P55072 whole entry, looked up): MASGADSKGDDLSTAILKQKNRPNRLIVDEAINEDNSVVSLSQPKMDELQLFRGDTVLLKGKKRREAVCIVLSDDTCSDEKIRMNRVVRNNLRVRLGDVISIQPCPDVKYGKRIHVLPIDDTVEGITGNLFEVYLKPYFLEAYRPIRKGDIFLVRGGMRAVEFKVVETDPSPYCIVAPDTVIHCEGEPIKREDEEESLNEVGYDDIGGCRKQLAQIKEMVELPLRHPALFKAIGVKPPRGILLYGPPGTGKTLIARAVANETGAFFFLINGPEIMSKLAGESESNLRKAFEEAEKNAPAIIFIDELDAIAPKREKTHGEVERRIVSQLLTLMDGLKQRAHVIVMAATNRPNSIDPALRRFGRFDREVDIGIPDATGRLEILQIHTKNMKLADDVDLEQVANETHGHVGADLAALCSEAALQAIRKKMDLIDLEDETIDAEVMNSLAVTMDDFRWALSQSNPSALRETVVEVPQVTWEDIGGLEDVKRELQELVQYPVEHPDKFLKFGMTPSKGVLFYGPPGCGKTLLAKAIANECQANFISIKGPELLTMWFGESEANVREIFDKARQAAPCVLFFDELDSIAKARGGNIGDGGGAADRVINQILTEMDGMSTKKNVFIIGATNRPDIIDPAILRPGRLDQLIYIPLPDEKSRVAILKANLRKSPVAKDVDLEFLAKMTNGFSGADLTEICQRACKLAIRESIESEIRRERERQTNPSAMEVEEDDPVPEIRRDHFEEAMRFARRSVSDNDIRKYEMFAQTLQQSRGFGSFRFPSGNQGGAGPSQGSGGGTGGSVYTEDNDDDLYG
# CHOP UPR activ = apoptotic UPR (CHOP) activation | actives 0.34% (n = 330,000) | activation, % at 10 µM | CHO-CHOP luciferase reporter, luminescence; percent of tunicamycin response over DMSO baseline | AID 449763;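 active = at 10 µM dose, activation of 40% or more, normalized to positive control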
#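 assay system = CHO CHOP reporter cells | amount = 500 CHO-CHOP cells per well | buffer or medium = F12 with 10% FBS | incubation = 16-18 h cell attachment, then 6 h compound exposure, 37 °C | detection = luminescence read with Steady-Glo | read-out = percent activation relative to tunicamycin control | controls = tunicamycin high control, DMSO low control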
# NS3 helicase inh = inhibitors of Hepatitis C virus NS3 helicase; NS3 helicase DNA unwinding, Cy5 molecular beacon fluorescence; inhibition, % at 10.9 µM; actives 0.56% (n = 290,000);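 active = inhibition above the mean of all tested compounds plus 3 SD, set per campaign, cut at about 35% in these data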
#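 assay system = NS3 helicase fragment of HCV | buffer or medium = MOPS pH 6.5, MgCl2, DTT, Tween20, BSA | timing = 60 min unwinding reaction at 25 °C after ATP addition | signal = Cy5 beacon fluorescence read at start and 1 h | read-out basis = % inhibition of unwinding | control set = low DMSO, high thioflavine S at 110 µM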
# M18AAP inhibitor = blocks P. falciparum M18 aspartyl aminopeptidase | actives 1.2% (n = 290,000) | recombinant PfM18AAP, H-Glu-NHMec fluorogenic cleavage | inhibition, % at 7.35 µM;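 active = inhibition above the campaign mean inhibition over all tested compounds plus 3 SD, cut at about 28% in these data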
# Numbers stand for hits; 0 = inactive; - = not tested or not shown. Most compounds without a hit are left out; they make up all but 4.5% or so of the library.
SMILES,UPR XBP1 act,CHOP inh,p97 inhibitor,CHOP UPR activ,NS3 helicase inh,M18AAP inhibitor
CCN(CC)c1ccc(N/C(N)=N/c2nc(C(F)(F)F)cc(=O)[nH]2)cc1,0,73,0,0,0,0
COc1cccc(-c2nc(Oc3cccc(C)c3C)c3ccccc3n2)c1O,0,82,0,0,0,0
CCn1c(O)c(/C=C2\C=Nc3ccccc32)sc1=Nc1ccccc1,0,78.7,0,0,0,0
COc1ccc(-c2cc(C(=O)N3CCN(c4cccc(C)c4C)CC3)c3ccccc3n2)cc1OC,0,-,-,0,-,-
CC(C)(NO)/C(=N\O)c1ccccc1,0,72,0,0,0,0
CCc1ccc(C(=O)NNC(=O)c2c(CC)noc2C)cc1,0,-,-,0,-,-
S=C(NCCSCc1ccc(Cl)cc1)Nc1ccccc1,0,80,0,0,0,0
CC1CC2(CCCCC2)N2C(=O)C(=O)c3cccc1c32 (configuration not stated),0,75,0,0,0,0
COc1ccc(/C=N/NS(=O)(=O)c2ccccc2)cc1OC(=O)c1ccc(C)cc1,0,74,0,0,0,0
COC(=O)c1cc(Nc2cc(C)c3ccc(O)cc3n2)cc(C(=O)OC)c1,0,71,0,0,0,0
COc1ccc2nc3ccccc3nc2c1NC(=O)c1ccc(Br)cc1,0,79,0,0,0,0
O=C(CSc1nc2ccccc2c(=O)n1Cc1ccccc1)NCc1ccco1,0,0,0,0,0,0
O=C(NCCc1ccccc1)c1ccc2c(c1)S(=O)(=O)c1ccccc1C2=O,0,-,-,0,-,-
Cc1cc(N2CCN(c3ccc(C(F)(F)F)cc3[N+](=O)[O-])CC2)c2ccccc2n1,0,-,-,0,0,0
COc1cc(C(=O)N/N=C(\C)Cn2nc([N+](=O)[O-])cc2C)ccc1O,0,0,0,0,0,0
O=C(c1cc(-c2ccc(F)cc2)nc2ccccc12)N1CCN(C2CCS(=O)(=O)C2)CC1 (configuration not stated),0,-,-,0,-,-
O=C(CCC(=O)c1ccc(F)cc1)Nc1cc(Cl)cc(Cl)c1,0,84,0,0,0,0
CCOc1ccccc1C(=O)NCC(=O)NCCc1ccc(S(N)(=O)=O)cc1,0,-,-,0,0,0
Cc1cc(C(=O)CSc2nnc3ccccn23)c(C)n1-c1ccccc1,0,72.9,0,0,0,0
O=C(CSc1ccc2nnc(-c3ccccn3)n2n1)Nc1ccccc1F,0,-,-,0,0,0
O=C(c1c(F)c(F)c(F)c(F)c1F)N1CCN(c2cccc(C(F)(F)F)c2)CC1,0,81.9,0,0,0,0
CC[N+]1=C(C)C(C)(C)c2cc(C)ccc21,0,74,0,0,0,0
Cc1ccnc(NC(=O)c2ccc(OCC3CCCO3)cc2)c1 (configuration not stated),0,-,-,0,-,-
COC(=O)CNc1nc(Cl)nc(Nc2ccc(C)cc2)n1,0,0,0,0,0,0
CC(NS(=O)(=O)c1ccc(F)cc1)C(c1cccs1)N1CCOCC1 (configuration not stated),0,0,0,0,0,0
SMILES,UPR XBP1 act,CHOP inh,p97 inhibitor,CHOP UPR activ,NS3 helicase inh,M18AAP inhibitor
COc1ccc(OC)c(NC(=O)CSc2nc3ccccc3c3nc4ccccc4n23)c1,-,78,0,-,0,0
CCOc1ccc(N2CCc3c(C)nc(SC)nc32)cc1,0,95.9,0,0,0,0
CC(C)NC(=S)NC(=O)/C=C/c1cccc2ccccc12,0,86,0,0,0,0
CCN=C1SC(CC(=O)Nc2sc3c(c2C#N)CCCC3)C(=O)N1CC (configuration not stated),0,92,0,0,0,0
COc1ccc(CNC(=O)c2nc(S(=O)(=O)Cc3ccccc3)ncc2Cl)cc1,0,-,-,164,0,0
CCCOc1ccc(S(=O)(=O)NCCCN2CCOCC2)c2ccccc12,0,71,0,0,0,0
O=C(CNS(=O)(=O)c1ccc(Br)cc1)NCc1ccncc1,0,-,-,0,0,0
CC1(C)C(=O)OC(c2ccc([N+](=O)[O-])cc2)C(C)(C)C1=O (configuration not stated),0,-,-,0,0,0
Clc1ccc(-c2nc3cnccn3c2Nc2ccc3c(c2)OCO3)cc1,0,0,0,0,0,31
